Reference: ChEMBL document CHEMBL2390866, “Novel pyrimidoazepine analogs as serotonin 5-HT(2A) and 5-HT(2C) receptor ligands for the treatment of obesity” (Eur J Med Chem, 2013)
The source made the active and inactive calls. The calls are words filed in the database; no cut-off is given here.

Columns and labels:
[1] = test system: Mus musculus; assay: Antiobesity activity in B6.V/J ob/ob mouse assessed as inhibition of food intake at 12.5 mg/kg, ip measured up to 2 hrs relative to vehicle-treated control; assay type: functional; conditions: route intraperitoneal
How it was run: (§1)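 Male mice were acclimated 1 week at 23 ± 3 °C and 50 ± 20% humidity, then fasted 24 h. They were dosed once intraperitoneally with vehicle or compound: 50 mg/kg in C57BL/6, or 12.5, 25 or 50 mg/kg in B6.V-Lep^ob/J. Food intake was measured at 2, 6 and 12 h versus vehicle control.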

[2] = test system: Mus musculus; assay: Antiobesity activity in B6.V/J ob/ob mouse assessed as change in liver weight at 50 mg/kg, po bid measured after 14 days (reference value: 3.396 +/- 0.162 g); assay type: functional
[3] = test system: Mus musculus; assay: Antiobesity activity in B6.V/J ob/ob mouse assessed as reduction of food intake at 25 mg/kg, po qd measured after 14 days; assay type: functional, organism-based; design: dose 25 mg/kg
How it was run: (§2)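 Male ob/ob mice (B6.V-Lep^ob/J) received oral doses once daily for 14 days, with vehicle control. Food intake and body weight gain were followed.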

[4] = test system: Mus musculus; assay: Antiobesity activity in B6.V/J ob/ob mouse assessed as change in kidney weight at 50 mg/kg, po bid measured after 14 days (reference value: 0.339 +/- 0.009 g); assay type: functional
[5] = molecular target: 5-hydroxytryptamine receptor 2A (Homo sapiens, UniProt P28223); assay: Displacement of [3H]-ketanserin from human recombinant 5HT-2A receptor expressed in CHOK1 cell membranes after 60 mins; design: species or system CHO-K1
How it was run: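 Buffer was 50 mM Tris-HCl pH 7.4 with 5 mM CaCl2 and 0.1% ascorbic acid. Test compound added at a range of concentrations.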

[6] = Drug excretion in Sprague-Dawley rat at 10 mg/kg, po; assay type: ADME, organism-based; design: dose 10 mg/kg, route oral; conditions: in vivo, read-out: Ae
How it was run: (§3)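 Rats fasted 12 h, then dosed orally by gavage or by bolus tail-vein injection at 2 ml/kg. Compound given as a 5 mg/ml solution in N-methyl-2-pyrrolidone/Tween 80/water (1:2:7). Samples taken at various times (n = 5) and stored at −70 °C. Plasma deproteinized with acetonitrile containing carbamazepine internal standard, then quantified by LC-MS/MS.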

[7] = Ratio of drug level from brain to plasma in Sprague-Dawley rat at 10 mg/kg, po measured at 2 hrs; assay type: ADME, organism-based; design: dose 10 mg/kg, route oral; conditions: read-out: BPR; how it was run: as §3
[8] = molecular target: 5-hydroxytryptamine receptor 7 (Homo sapiens, UniProt P34969); assay: Displacement of [3H]-LSD from human recombinant 5HT-7 receptor expressed in CHOK1 cell membranes after 120 mins; design: species or system CHO-K1
How it was run: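 CHO-K1 membranes expressing human 5-HT7 incubated with 3 nM [3H]LSD for 120 min at 27 °C in 50 mM Tris-HCl pH 7.4, 10 mM MgSO4, 0.5 mM EDTA. Filtered on glass-fiber filters presoaked in 0.3% PEI. Methiothepin defined nonspecific binding.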

[9] = test system: Mus musculus; assay: Antiobesity activity in B6.V/J ob/ob mouse assessed as change in spleen weight at 5 mg/kg, po bid measured after 14 days (reference value: 0.097 +/- 0.052 g); assay type: functional
[10] = test system: Mus musculus; assay: Antiobesity activity in B6.V/J ob/ob mouse assessed as inhibition of body weight gain at 12.5 mg/kg, ip measured after 12 hrs relative to vehicle-treated control; assay type: functional; conditions: route intraperitoneal
[11] = Tmax in Sprague-Dawley rat at 10 mg/kg, po; assay type: ADME, organism-based; design: dose 10 mg/kg, route oral; conditions: in vivo; how it was run: as §3
[12] = test system: Mus musculus; assay: Antiobesity activity in B6.V/J ob/ob mouse assessed as inhibition of food intake at 50 mg/kg, ip measured up to 6 hrs relative to vehicle-treated control; assay type: functional; conditions: route intraperitoneal; how it was run: as §1
[13] = test system: Mus musculus; assay: Antiobesity activity in B6.V/J ob/ob mouse assessed as change in brain weight at 50 mg/kg, po bid measured after 14 days (reference value: 0.340 +/- 0.017 g); assay type: functional
[14] = test system: Mus musculus; assay: Antiobesity activity in B6.V/J ob/ob mouse assessed as inhibition of food intake at 50 mg/kg, ip measured up to 2 hrs relative to vehicle-treated control; assay type: functional; conditions: route intraperitoneal; how it was run: as §1
[15] = test system: Mus musculus; assay: Antiobesity activity in B6.V/J ob/ob mouse assessed as inhibition of food intake at 12.5 mg/kg, ip measured up to 6 hrs relative to vehicle-treated control; assay type: functional; conditions: route intraperitoneal; how it was run: as §1
[16] = Plasma concentration in Sprague-Dawley rat at 10 mg/kg, iv measured at 2 hrs; assay type: ADME, organism-based; design: dose 10 mg/kg, route intravenous; how it was run: as §3
[17] = Cmax in Sprague-Dawley rat at 10 mg/kg, po; assay type: ADME, organism-based; design: dose 10 mg/kg, route oral; conditions: in vivo; how it was run: as §3
[18] = test system: Mus musculus; assay: Antiobesity activity in B6.V/J ob/ob mouse assessed as change in heart weight at 50 mg/kg, po bid measured after 14 days (reference value: 0.150 +/- 0.003 g); assay type: functional
[19] = molecular target: 5-hydroxytryptamine receptor 2B (Homo sapiens, UniProt P41595); assay: Displacement of […] from human recombinant 5HT-2B receptor
[20] = Drug uptake in Sprague-Dawley rat brain at 10 mg/kg, po measured at 2 hrs; assay type: ADME, organism-based; design: dose 10 mg/kg, route oral; conditions: read-out: Drug uptake; how it was run: as §3
[21] = test system: Mus musculus; assay: Antiobesity activity in B6.V/J ob/ob mouse assessed as reduction of body weight gain at 50 mg/kg, po qd measured after 14 days; assay type: functional, organism-based; design: dose 50 mg/kg; how it was run: as §2
[22] = molecular target: 5-hydroxytryptamine receptor 6 (Homo sapiens, UniProt P50406); assay: Displacement of [3H]-LSD from human recombinant 5HT-6 receptor expressed in CHOK1 cell membranes after 60 mins; design: species or system CHO-K1
How it was run: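 CHO-K1 membranes expressing human 5-HT6 incubated with 1 nM [3H]LSD for 60 min at 27 °C in 50 mM Tris-HCl pH 7.4 containing 4 mM CaCl2 and 0.1% ascorbic acid. Terminated by filtration on glass-fiber filters presoaked in 0.5% PEI. Methiothepin defined nonspecific binding.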

[23] = test system: Mus musculus; assay: Antiobesity activity in B6.V/J ob/ob mouse assessed as inhibition of food intake at 12.5 mg/kg, ip measured up to 12 hrs relative to vehicle-treated control; assay type: functional; conditions: route intraperitoneal; how it was run: as §1
[24] = test system: Mus musculus; assay: Antiobesity activity in B6.V/J ob/ob mouse assessed as change in spleen weight at 50 mg/kg, po bid measured after 14 days (reference value: 0.097 +/- 0.052 g); assay type: functional
[25] = test system: Mus musculus; assay: Antiobesity activity in B6.V/J ob/ob mouse assessed as change in thymus weight at 50 mg/kg, po bid measured after 14 days (reference value: 0.029 +/- 0.006 g); assay type: functional
[26] = Drug uptake in Sprague-Dawley rat brain at 10 mg/kg, iv measured at 2 hrs; assay type: ADME, organism-based; design: dose 10 mg/kg, route intravenous; conditions: read-out: Drug uptake; how it was run: as §3
[27] = Oral bioavailability in Sprague-Dawley rat at 10 mg/kg; assay type: ADME, organism-based; conditions: in vivo; how it was run: as §3
[28] = test system: Mus musculus; assay: Antiobesity activity in B6.V/J ob/ob mouse assessed as change in gonadal adipose tissue weight at 5 mg/kg, po bid measured after 14 days (reference value: 3.599 +/- 0.155 g); assay type: functional
[29] = AUClast in Sprague-Dawley rat at 10 mg/kg, po; assay type: ADME, organism-based; design: time 0 - last, dose 10 mg/kg, route oral; conditions: plasma
[30] = Ratio of drug level from brain to plasma in Sprague-Dawley rat at 10 mg/kg, iv measured at 2 hrs; assay type: ADME, organism-based; design: dose 10 mg/kg, route intravenous; conditions: read-out: BPR; how it was run: as §3
[31] = Plasma concentration in Sprague-Dawley rat at 10 mg/kg, iv measured at 8 hrs; assay type: ADME, organism-based; design: dose 10 mg/kg, route intravenous; how it was run: as §3
[32] = test system: Mus musculus; assay: Antiobesity activity in B6.V/J ob/ob mouse assessed as change in spleen weight at 25 mg/kg, po bid measured after 14 days (reference value: 0.097 +/- 0.052 g); assay type: functional

5-hydroxytryptamine receptor 2B, sequence (P41595 whole entry): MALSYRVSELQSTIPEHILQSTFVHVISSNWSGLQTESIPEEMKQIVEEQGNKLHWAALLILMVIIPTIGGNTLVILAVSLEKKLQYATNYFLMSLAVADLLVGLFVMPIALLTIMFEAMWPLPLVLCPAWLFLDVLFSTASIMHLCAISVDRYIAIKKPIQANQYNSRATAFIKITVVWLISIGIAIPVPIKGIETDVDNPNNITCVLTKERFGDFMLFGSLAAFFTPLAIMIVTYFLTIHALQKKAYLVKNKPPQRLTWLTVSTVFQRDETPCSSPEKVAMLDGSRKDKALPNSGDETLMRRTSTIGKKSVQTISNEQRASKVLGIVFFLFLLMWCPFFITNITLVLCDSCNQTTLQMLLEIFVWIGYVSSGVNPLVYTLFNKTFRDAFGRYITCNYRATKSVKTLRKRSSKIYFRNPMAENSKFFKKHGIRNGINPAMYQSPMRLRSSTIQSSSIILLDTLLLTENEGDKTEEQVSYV
5-hydroxytryptamine receptor 6, sequence (P50406 whole entry): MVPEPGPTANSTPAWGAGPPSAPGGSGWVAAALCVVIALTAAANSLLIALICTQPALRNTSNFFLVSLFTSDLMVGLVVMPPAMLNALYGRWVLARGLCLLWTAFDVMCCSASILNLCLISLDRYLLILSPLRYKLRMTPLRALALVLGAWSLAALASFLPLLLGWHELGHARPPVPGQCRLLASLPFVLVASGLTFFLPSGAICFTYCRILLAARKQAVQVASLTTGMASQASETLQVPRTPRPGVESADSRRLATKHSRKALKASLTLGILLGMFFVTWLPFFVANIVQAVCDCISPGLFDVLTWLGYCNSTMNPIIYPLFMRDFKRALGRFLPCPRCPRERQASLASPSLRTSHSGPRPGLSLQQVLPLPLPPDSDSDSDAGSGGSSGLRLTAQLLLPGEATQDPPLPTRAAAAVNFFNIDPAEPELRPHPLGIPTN
5-hydroxytryptamine receptor 7, sequence (P34969 whole entry): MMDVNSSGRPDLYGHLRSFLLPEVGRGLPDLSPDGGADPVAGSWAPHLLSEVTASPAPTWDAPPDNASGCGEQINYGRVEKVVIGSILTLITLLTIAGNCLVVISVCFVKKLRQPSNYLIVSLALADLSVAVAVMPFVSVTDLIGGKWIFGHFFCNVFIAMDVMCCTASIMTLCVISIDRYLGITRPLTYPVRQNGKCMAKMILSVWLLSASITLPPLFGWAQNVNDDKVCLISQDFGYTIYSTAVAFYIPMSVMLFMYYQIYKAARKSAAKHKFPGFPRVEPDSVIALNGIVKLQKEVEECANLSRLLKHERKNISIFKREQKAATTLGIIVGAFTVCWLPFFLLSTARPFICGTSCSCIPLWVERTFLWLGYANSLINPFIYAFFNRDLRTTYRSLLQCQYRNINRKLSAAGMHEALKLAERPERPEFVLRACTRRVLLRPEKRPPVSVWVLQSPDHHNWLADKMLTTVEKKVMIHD
5-hydroxytryptamine receptor 2A, sequence (P28223 whole entry): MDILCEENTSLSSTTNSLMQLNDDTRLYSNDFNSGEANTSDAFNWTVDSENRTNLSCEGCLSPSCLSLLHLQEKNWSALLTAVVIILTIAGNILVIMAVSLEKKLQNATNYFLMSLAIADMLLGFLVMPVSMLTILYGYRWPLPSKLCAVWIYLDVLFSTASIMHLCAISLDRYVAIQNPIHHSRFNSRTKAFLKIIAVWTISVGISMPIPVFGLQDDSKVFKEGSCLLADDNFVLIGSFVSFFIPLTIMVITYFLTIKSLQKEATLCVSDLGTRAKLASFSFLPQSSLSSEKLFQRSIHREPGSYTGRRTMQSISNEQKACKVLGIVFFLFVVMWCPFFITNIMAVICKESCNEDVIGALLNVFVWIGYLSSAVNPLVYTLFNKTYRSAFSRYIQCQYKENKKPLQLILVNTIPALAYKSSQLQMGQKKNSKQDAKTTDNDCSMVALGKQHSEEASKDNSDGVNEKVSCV

With `Cl.Clc1cccc(Nc2nc(Cc3ccccc3)nc3c2CCNCC3)c1` the inhibition in vivo at 12.5 mg/kg [1] was 98.6%, the Activity [2] was 3.87 g and the Activity [3] was “inactive”. The Activity [4] was 0.35 g, the IC50 [5] was 3 nM and the dose excreted [6] was 0.03%. It also gave a Kp at 2 h [7] of 0.66, an IC50 [8] of 1000 nM and an Activity [9] of 0.057 g. The inhibition in vivo at 12.5 mg/kg [10] was 24.9%, the Tmax [11] was 3.5 h and the inhibition in vivo at 50 mg/kg [12] was 98.6%. For the same compound, the Activity [13] was 0.36 g, the inhibition in vivo at 50 mg/kg [14] was 99.8% and the inhibition in vivo at 12.5 mg/kg [15] was 71%. The concentration at 2 h [16] was 190 ng/mL, the Cmax [17] was 70 ng/mL and the Activity [18] was 0.17 g. For the same compound, the IC50 [19] was 32 nM, the concentration at 2 h [20] was 29.2 ng/mL and the Activity [21] was “inactive”. The IC50 [22] was 21.8 nM, the inhibition in vivo at 12.5 mg/kg [23] was 47.8% and the Activity [24] was 0.075 g. The Activity [25] was 0.04 g, the concentration at 2 h [26] was 1480 ng/mL and the bioavailability [27] was 55.1%. It also gave an Activity [28] of 3.776 g, an AUC(0-t) [29] of 375 ng·h/mL and a Kp at 2 h [30] of 9.33. The concentration at 8 h [31] was 60 ng/mL and the Activity [32] was 0.111 g.
